In ChEMBL document CHEMBL3091335, “Design and synthesis of potent and selective P2X₃ receptor antagonists derived from PPADS as potential pain modulators” (Eur J Med Chem, 2013):
pIC50: −log10 of the molar value. Active and inactive are the calls of the source. No cut-off for these calls is given here.

Key:
[1] = target: T1, P2X purinoceptor 1 (Mus musculus) (UniProt P51576); assay: Antagonist activity at recombinant mouse P2X1 receptor expressed in Xenopus oocytes assessed as inhibition of ATP-induced ion current at 10 uM preincubated for 20 mins followed by ATP addition by two-electrode voltage clamp assay relative to control; format: cell-based
T1 sequence (whole entry): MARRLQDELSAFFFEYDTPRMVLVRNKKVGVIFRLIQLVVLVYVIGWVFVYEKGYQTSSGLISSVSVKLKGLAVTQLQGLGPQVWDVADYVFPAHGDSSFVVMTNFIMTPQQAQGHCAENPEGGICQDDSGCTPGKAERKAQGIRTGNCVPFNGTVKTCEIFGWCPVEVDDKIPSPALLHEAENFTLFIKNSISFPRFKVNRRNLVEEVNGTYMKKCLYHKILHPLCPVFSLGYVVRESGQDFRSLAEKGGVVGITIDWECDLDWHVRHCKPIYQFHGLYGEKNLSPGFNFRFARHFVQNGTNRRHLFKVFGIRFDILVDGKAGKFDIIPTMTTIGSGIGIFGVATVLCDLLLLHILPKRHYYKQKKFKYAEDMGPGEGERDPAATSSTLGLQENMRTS
How it was run: (§1)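 Defolliculated Xenopus oocytes were injected with mP2X1 or hP2X3 cRNA (40 nL), held 24 h at 18 °C in Barth's solution, then stored at 4 °C for up to 12 days. Two-electrode voltage clamp was run at Vh −70 mV in HEPES/BaCl2 buffer at pH 7.5. ATP was superfused for 60–120 s with 20 min washout. Currents were normalized to the ATP response, giving % inhibition or IC50 from inhibition curves; mean ± SEM, n≥3.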

P2X purinoceptor 3 = target: T2, P2X purinoceptor 3 (Homo sapiens, UniProt P56373); assay: Antagonist activity at recombinant human P2X3 receptor expressed in Xenopus oocytes assessed as inhibition of ATP-induced ion current preincubated for 20 mins followed by ATP addition by two-electrode voltage clamp assay; format: cell-based; how it was run: as §1
T2 sequence (P56373 whole entry): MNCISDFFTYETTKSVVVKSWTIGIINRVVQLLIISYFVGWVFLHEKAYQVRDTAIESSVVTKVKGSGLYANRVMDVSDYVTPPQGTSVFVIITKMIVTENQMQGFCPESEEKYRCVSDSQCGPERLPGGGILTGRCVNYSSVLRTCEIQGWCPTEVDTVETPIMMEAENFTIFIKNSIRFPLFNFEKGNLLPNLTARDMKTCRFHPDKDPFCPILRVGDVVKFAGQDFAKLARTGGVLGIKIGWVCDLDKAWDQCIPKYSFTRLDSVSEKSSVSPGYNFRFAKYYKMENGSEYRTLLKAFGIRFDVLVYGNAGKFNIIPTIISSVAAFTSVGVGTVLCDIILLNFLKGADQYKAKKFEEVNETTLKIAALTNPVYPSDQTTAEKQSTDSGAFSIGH

[2] = target: T3, P2X purinoceptor 7 (Homo sapiens) (UniProt Q99572); assay: Antagonist activity at human P2X7 receptor expressed in HEK293 cells assessed as inhibition of BzATP-induced accumulation of ethidium+ at 10 uM after 120 mins by fluorescence assay relative to control; format: cell-based
T3 sequence (whole entry): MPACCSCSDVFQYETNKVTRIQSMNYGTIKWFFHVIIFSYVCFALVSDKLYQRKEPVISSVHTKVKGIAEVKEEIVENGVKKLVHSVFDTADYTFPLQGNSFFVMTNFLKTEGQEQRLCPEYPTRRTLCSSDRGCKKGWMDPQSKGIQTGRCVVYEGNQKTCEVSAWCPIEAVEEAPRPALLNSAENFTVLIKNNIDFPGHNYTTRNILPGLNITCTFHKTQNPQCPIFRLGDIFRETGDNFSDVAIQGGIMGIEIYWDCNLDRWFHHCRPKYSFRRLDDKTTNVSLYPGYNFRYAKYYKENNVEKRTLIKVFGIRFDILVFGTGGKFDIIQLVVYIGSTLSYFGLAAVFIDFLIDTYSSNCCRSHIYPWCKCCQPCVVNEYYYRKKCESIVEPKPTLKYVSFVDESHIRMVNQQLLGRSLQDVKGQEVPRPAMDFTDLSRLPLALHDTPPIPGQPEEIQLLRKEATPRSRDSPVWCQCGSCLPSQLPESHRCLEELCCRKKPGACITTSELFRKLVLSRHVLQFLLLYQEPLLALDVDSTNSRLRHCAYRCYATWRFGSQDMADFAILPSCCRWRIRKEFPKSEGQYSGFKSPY
How it was run: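 HEK293 cells expressing hP2X7 were grown in DMEM with 10% FBS at 37 °C under 5% CO2, harvested with trypsin/EDTA and resuspended at 2.5 × 10⁶ cells/mL in KCl/glucose/EDTA/HEPES buffer (pH 7.4) with ethidium bromide. Cells were plated at 2 × 10⁵ cells/well with BzATP and incubated at 37 °C for 120 min. Fluorescence was read at ex 530/em 590 nm; mean ± SEM, n≥3.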

[3] = target: T4, P2X purinoceptor 3 (Homo sapiens) (UniProt P56373); assay: Antagonist activity at recombinant human P2X3 receptor expressed in Xenopus oocytes assessed as inhibition of ATP-induced ion current at 1 uM preincubated for 15 mins followed by ATP addition by two-electrode voltage clamp assay relative to control; format: cell-based
T4 sequence (whole entry): T2 sequence (P56373 whole entry)

[4] = target: T5, P2X2/P2X3 receptor (Rattus norvegicus) (UniProt P49653+P49654); assay: Antagonist activity at recombinant rat P2X2/3 receptor expressed in Xenopus oocytes assessed as inhibition of ATP-induced ion current at 1 uM preincubated for 15 mins followed by ATP addition by two-electrode voltage clamp assay relative to control; format: cell-based
[5] = Antinociceptive activity in rat spinal dorsal horn assessed as inhibition of electrically-stimulated long term potentiation at 20 uM by Di-4-ANEPPS dye-based assay relative to control; format: functional; conditions: Dorsal horn of spinal cord
How it was run: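 Ex vivo rat spinal cord slices (0.5 mm) loaded with voltage-sensitive dye Di-4-ANEPPS; optical signal in dorsal horn monitored before and after LTP induction by 2 Hz electrical stimulation (0.5 msec pulse) for 2 min. Expressed as % inhibition of LTP with compound treatment; means ± SD of 4 samples; pregabalin positive control.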

[6] = target: T5, P2X2/P2X3 receptor (Rattus norvegicus); assay: Antagonist activity at recombinant rat P2X2/3 receptor expressed in Xenopus oocytes assessed as inhibition of ATP-induced ion current at 100 nM preincubated for 15 mins followed by ATP addition by two-electrode voltage clamp assay relative to control; format: cell-based
[7] = target: T4, P2X purinoceptor 3 (Homo sapiens); assay: Antagonist activity at recombinant human P2X3 receptor expressed in Xenopus oocytes assessed as inhibition of ATP-induced ion current at 100 nM preincubated for 15 mins followed by ATP addition by two-electrode voltage clamp assay relative to control; format: cell-based
P2X purinoceptor 1 [8] = target: T6, P2X purinoceptor 1 (Mus musculus, UniProt P51576); assay: Antagonist activity at mouse P2X1 receptor
T6 sequence (P51576 whole entry): T1 sequence (whole entry)

[9] = target: T4, P2X purinoceptor 3 (Homo sapiens); assay: Antagonist activity at recombinant human P2X3 receptor expressed in Xenopus oocytes assessed as inhibition of ATP-induced ion current at 10 uM preincubated for 20 mins followed by ATP addition by two-electrode voltage clamp assay relative to control; format: cell-based; how it was run: as §1
P2X purinoceptor 1 [10] = target: T6, P2X purinoceptor 1; assay: Antagonist activity at recombinant mouse P2X1 receptor expressed in Xenopus oocytes assessed as inhibition of ATP-induced ion current preincubated for 20 mins followed by ATP addition by two-electrode voltage clamp assay; format: cell-based; how it was run: as §1

Structure (SMILES)	inhibition [1]	pIC50 (P2X purinoceptor 3)	inhibition [2]	inhibition [9]	also measured
Cc1nc(CCc2cccc(Oc3ccccc3)c2)c(C(=O)O)c(C(=O)O)c1O	38.3%	6.23	inactive		
Cc1nc(Cc2cccc(Oc3ccccc3)c2)c(/C=C/C(=O)O)c(C=O)c1O	18.3%	7.22	15.1%		inhibition [3]: 77.4%; inhibition [4]: 70.8%; inhibition at 20 µM [5]: 65%; inhibition [6]: 49.2%; inhibition [7]: 59.7%
CC(C)C[C@H](CN)CC(=O)O [PREGABALIN]					inhibition at 20 µM [5]: 31%
Cc1nc(/N=N/c2ccc(S(=O)(=O)O)cc2S(=O)(=O)O)c(COP(=O)(O)O)c(C=O)c1O					pIC50 (P2X purinoceptor 1 [8]): 7.00
CC(=O)c1c(O)c(C)nc(/C=C/c2ccccc2)c1C(=O)O	52.4%		inactive	27.4%	
Cc1cc(C(=O)O)c(C(=O)O)c(NC(=O)c2ccccc2)n1			inactive	inactive	
COc1ccc(CCc2nc(C)c(O)c(C(=O)O)c2C(=O)O)cc1		6.34	inactive		pIC50 (P2X purinoceptor 1 [10]): 6.35
Cc1nc(Cc2cccc(Oc3ccccc3)c2)c(C(=O)O)c(C(=O)O)c1O	41.8%	6.32	inactive		
Cc1nc(NC(=O)c2cccc(Oc3ccccc3)c2)c(C(=O)O)c(C(=O)O)c1O		6.03	inactive		
Cc1nc(-c2cccc(Oc3ccccc3)c2)c(C(=O)O)c(C(=O)O)c1O	49.7%	5.48	inactive		
Cc1nc(NC(=O)c2ccccc2)c(C(=O)O)c(C(=O)O)c1O		6.14	inactive		
Cc1nc(Cc2cccc(Oc3ccccc3)c2)c(CCC(=O)O)c(C(=O)O)c1O	31.7%	6.20	inactive		
CC(=O)c1c(O)c(C)nc(Cc2ccccc2)c1C(=O)O	44.2%		inactive	18.3%	
Cc1nc(CCc2ccc(C(=O)O)cc2)c(C(=O)O)c(C(=O)O)c1O		6.34	inactive		pIC50 (P2X purinoceptor 1 [10]): 6.57
Cc1nc(Cc2cccc3ccccc23)c2c(c1O)C(O)OC2=O (configuration not stated)		6.07	14.8%		
Cc1nc(Cc2cccc(Oc3ccccc3)c2)c(CCC(=O)O)c(C=O)c1O	23%	6.44	10.2%		
Cc1nc(Cc2ccc(Oc3ccccc3)cc2)c(C(=O)O)c(C(=O)O)c1O	40%	5.98	inactive		

Structure (SMILES)	inhibition [1]	pIC50 (P2X purinoceptor 3)	inhibition [2]	inhibition [9]	also measured
Cc1nc(Cc2cccc3ccccc23)c(CCC(=O)O)c(C=O)c1O		6.20	43.4%		
COc1cccc(CCc2nc(C)c(O)c(C(C)=O)c2C(=O)O)c1	29.9%		inactive	15.8%	
CC(=O)c1c(O)c(C)nc(CCc2ccccc2)c1C(=O)O	47.9%		inactive	37.3%	
Cc1nc(CCc2ccccc2)c(C(=O)O)c(C(=O)O)c1O		6.10	inactive		pIC50 (P2X purinoceptor 1 [10]): 6.19
COc1cccc(CCc2nc(C)c(O)c(C(=O)O)c2C(=O)O)c1	52.4%		inactive	45.5%	
Cc1nc(COCc2ccccc2)c(C(=O)O)c(C(=O)O)c1O			inactive	23.1%	
Cc1nc(Cc2ccccc2)c(C(=O)O)c(C(=O)O)c1O	54.2%		inactive	31.4%	
Cc1nc(Cc2ccccc2Oc2ccccc2)c(C(=O)O)c(C(=O)O)c1O	49.6%	5.53	inactive		
Cc1nc(Cc2cccc(Oc3ccccc3)c2)c(/C=C/C(=O)O)c(C(=O)O)c1O	33.7%	6.42	inactive		
COc1ccccc1CCc1nc(C)c(O)c(C(=O)O)c1C(=O)O	49.8%		inactive	34.5%	
Cc1nc(Cc2cccc3ccccc23)c(/C=C/C(=O)O)c(C=O)c1O	22%	6.84	48.4%		
Cc1nc(Cc2cccc3ccccc23)c(C(=O)O)c(C(=O)O)c1O	48.7%	5.90	inactive		
COc1ccccc1CCc1nc(C)c(O)c(C(C)=O)c1C(=O)O	11.4%		inactive	6.3%	
Cc1nc(/C=C/c2ccccc2)c(C(=O)O)c(C(=O)O)c1O		6.04	inactive		pIC50 (P2X purinoceptor 1 [10]): 6.11
COc1ccc(CCc2nc(C)c(O)c(C(C)=O)c2C(=O)O)cc1	52%		inactive	42.2%	
Cc1nc(CC(c2ccccc2)c2ccccc2)c(C(=O)O)c(C(=O)O)c1O	42%	6.08	inactive		
Cc1nc(Cc2cccc(Oc3ccccc3)c2)c2c(c1O)C(O)OC2=O (configuration not stated)	45%	6.19	27.1%		
